The list is not random: actives were taken first. Their share in the collection is about 2.1%.
SR-BI uptake up = SR-BI HDL lipid transfer activation. activation, % at 12.5 µM. CHO ldlA[mSR-BI] cells, DiI-HDL uptake fluorescence, 3 h; 100 = double the neutral-control signal. hit rate 0.096% among 320,000;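 active = mean replicate activation of at least 60% and every replicate at or above 60%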;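 also: 0% = median plate neutral-control signal and 100% = twice that signal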
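Material: SR-BI-overexpressing, LDLR-lacking CHO cells; schedule: compound exposure 3 h, 37 °C; reagent: DiI-labelled HDL at 10 µg/mL final; technique: bottom-read fluorescence, 550/595 nm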
SR-BI HDL uptake = mouse SR-BI HDL lipid transfer inhibition. Q61009. ldlA[mSR-BI] CHO cells, DiI-HDL uptake fluorescence, 3 h. inhibition, % at 12.5 µM. hit rate 0.96% among 320,000;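 active = mean replicate inhibition of at least 70% and a set share of replicates each scoring 70 or more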;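 also: 0% = median of neutral control wells and 100% = median of positive control wells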
Target sequence (Q61009 whole entry, looked up): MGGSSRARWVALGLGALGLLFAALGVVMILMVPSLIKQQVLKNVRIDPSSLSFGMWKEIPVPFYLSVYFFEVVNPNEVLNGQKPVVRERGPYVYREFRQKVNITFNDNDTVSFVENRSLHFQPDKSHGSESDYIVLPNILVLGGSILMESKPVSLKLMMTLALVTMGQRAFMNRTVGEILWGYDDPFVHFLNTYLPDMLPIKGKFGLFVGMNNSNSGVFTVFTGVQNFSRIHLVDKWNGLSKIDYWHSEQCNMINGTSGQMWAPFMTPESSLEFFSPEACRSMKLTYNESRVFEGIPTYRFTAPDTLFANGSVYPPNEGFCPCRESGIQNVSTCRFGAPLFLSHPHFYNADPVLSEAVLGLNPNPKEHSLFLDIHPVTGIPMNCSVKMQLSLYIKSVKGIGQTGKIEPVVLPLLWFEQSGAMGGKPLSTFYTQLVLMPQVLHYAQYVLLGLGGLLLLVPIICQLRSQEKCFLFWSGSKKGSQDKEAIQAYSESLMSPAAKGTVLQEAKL
CAL PDZ FP-1 = blocks peptide binding to the human CAL PDZ domain; AID 602252; purified CAL PDZ, TMR-peptide fluorescence polarization, 1 h; inhibition, % at 24.9 µM; hit rate 0.92% among 300,000;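 active = mean inhibition of at least 30% with at least half of replicates also reaching 30%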;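 also: 0% = DMSO neutral control and 100% = excess unlabeled competitor peptide PRC23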
miR122 inh = inhibitors of miR-122 in Huh7 cells; Huh7 miR-122 Renilla luciferase sensor, 48 h; neutral wells = 0, positive control = 100; activation (reporter increase), % at 12.5 µM; hit rate 0.3% among 340,000;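 active = mean replicate activation score at least 90 and every replicate individually at or above 90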;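 also: higher luciferase means less miR-122 activity so hits act as miR-122 inhibitors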
CAL PDZ FP-2 = human CAL PDZ-peptide interaction inhibition | Q9HD26 | purified CAL PDZ, TMR-peptide fluorescence polarization, 1 h | inhibition, % at 20 µM | hit rate 0.02% among 330,000 | AID 504414;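 active = highest replicate inhibition of at least 40%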;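 also: plate controls were DMSO neutral control wells for no effect and unlabeled competitor peptide control wells for full effect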
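Read-out basis: mP drop reported as inhibition | Assay system: Tagged CAL PDZ protein CerCALP, purified | Benchmarks: Unlabelled peptide for full inhibition, DMSO wells as neutral | Schedule: 1 h incubation at room temperature before polarization reading | Buffer or medium: Sodium phosphate/NaCl buffer pH 7.4 with TCEP, IgG, Thesit | Doses: Single point, 20 µM | Measured by: Fluorescence polarization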
ARNT TACC3 PPI = ARNT/TACC3 interaction disruption. hit rate 0.66% among 390,000. inhibition, % at 9.99 µM. AlphaScreen His-ARNT PAS-B/GST-TACC3 binding, luminescence; TACC3 fragment carries E629A point mutation. Q9Y6A5;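 active = mean inhibition of replicates at least 50% and at least half of replicates each reaching 50%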;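 also: 0% = complete ARNT plus TACC3 wells and 100% = ARNT alone without TACC3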
* marks the source's active call; other numbers are inactive results; i = inactive; · = not tested or not shown; [ ] = dose if it differs, or a comment.

SMILES | SR-BI uptake up | SR-BI HDL uptake | CAL PDZ FP-1 | miR122 inh | CAL PDZ FP-2 | ARNT TACC3 PPI
Cn1cnc(S(=O)(=O)N[C@H]2C=C[C@@H](CC(=O)N3CCN(c4ccccc4)CC3)O[C@@H]2CO)c1 | · | · | · | · | · | 6
CN1CCN(c2nc(-c3ccccn3)nc3ccccc23)CC1 | -8 | 8 | 0 | -11 | -1 | 67*
CN(c1ccccc1)S(=O)(=O)c1cccc(C(=O)N2CCCCCC2)c1 | -5 | 5 | 39* | 35 | -1 | 2
CCc1nc2ccccc2c(C(=O)Oc2cccc3cccnc23)c1C | -40 | 40 | 0 | -6 | 23 | 4
C#CCOCCOCCOCCNc1nc(N2CCN(C(=O)C(Cc3ccc(O)cc3)n3cc(C(N)C(C)CC)nn3)CC2)nc(N2CCN(C(=O)C(Cc3ccc(O)cc3)n3cc(C(N)C(C)CC)nn3)CC2)n1 (stereo not drawn) | 19 | -19 | -2 | -4 | 0 | 17
CNC(=O)C[C@@H]1CC[C@H]2[C@H](COc3ccc(NC(=O)c4ccc(OC)cc4)cc3C(=O)N2C)O1 | · | · | · | 5[16.7 µM] | · | 0
c1ccc(NCCc2ccccn2)cc1 | 9 | -9 | -2 | · | 0 | 6
O=C(CSc1nnc(N2CCCC2)n1-c1ccccc1Cl)N1CCN(c2ccccn2)CC1 | -11 | 11 | 40* | -5 | 0 | 3
Cc1nn(C)cc1NC(=O)C[C@@H]1CC[C@H]2[C@H](COc3ccc(NC(=O)NC(C)C)cc3C(=O)N2C)O1 | · | · | · | -8[16.7 µM] | · | -5
CCC(C)(C(=O)NC1CCCCC1)N(C(=O)CNC(C)=O)c1c(C)n(C)n(-c2ccccc2)c1=O (stereo not drawn) | 7 | -7 | 2 | -2 | -2 | -1
C[C@H](CO)N1C[C@H](C)[C@H](CN(C)C(=O)Nc2ccccc2)Oc2ccc(NC(=O)Nc3ccc(C(F)(F)F)cc3)cc2C1=O | · | · | · | -20[16.7 µM] | · | 14
Cc1cccc(C)c1N(CC(=O)N1CCOCC1)S(C)(=O)=O | 3 | -3 | 44* | 1 | · | -2
Cc1ccc(N(C)C(=O)C2CCCN2S(=O)(=O)c2cccc3nsnc23)cc1 (stereo not drawn) | -7 | 7 | 70* | -2 | 1 | -5
O=C(c1cccc(S(=O)(=O)NCc2ccccc2)c1)N1CCCC1 | 2 | -2 | 85* | · | -1 | 4
O=c1cnnc(N/N=C/c2ccccn2)[nH]1 | · | · | 2 | 6 | 2 | 78*
COc1ccc(OC)c(/C=N\NC(=O)c2ccc(-c3ccccc3)cc2)c1 | · | 78* | -3 | · | -2 | 9
COCCCNC(=O)CN(c1cccc(Cl)c1)S(C)(=O)=O | 527* | i | -1 | -7 | · | 0
Oc1ccc(Br)cc1-c1cc(-c2ccccc2)n[nH]1 | -48 | 48 | -3 | 6 | -3 | -2
CC(C)N(C(=O)COC(=O)c1ccc(Cl)c(S(N)(=O)=O)c1)C(C)C | -10 | 10 | -3 | · | -1 | 0
CC(C)N(C(=O)COC(=O)c1cccc(N(C)C)c1)c1ccccc1 | -5 | 5 | 49* | · | 0 | 6
Cc1[nH]n(-c2ccccc2)c(=O)c1C(c1cccc([N+](=O)[O-])c1)c1c(C)[nH]n(-c2ccccc2)c1=O | -28 | 28 | 0 | · | -1 | ·
NC(=O)c1nc[nH]c1C(=O)Nc1cccc(NC(=O)c2cccc(C(F)(F)F)c2)c1 | -11 | 9 | -2 | -7 | -1 | -17
O=C(C[C@@H]1C=C[C@H](NC(=O)C2CCOCC2)[C@H](CO)O1)NCC1CC1 | · | · | · | -8[16.7 µM] | · | 16
COc1ccc(N2CCN(c3nc4c(c(=O)n(C)c(=O)n4C)n3CCCc3ccccc3)CC2)cc1 | 373* | -373 | 1 | 11 | -1 | -4
C[C@H]1CN([C@@H](C)CO)S(=O)(=O)c2ccc(C3=CCCCC3)cc2O[C@H]1CN(C)Cc1ccccc1F | · | · | · | · | · | 0
SMILES | SR-BI uptake up | SR-BI HDL uptake | CAL PDZ FP-1 | miR122 inh | CAL PDZ FP-2 | ARNT TACC3 PPI
CCCN1C[C@@H](C)[C@@H](OC)CN(C)C(=O)c2cc(NC(=O)COC)ccc2OC[C@H]1C | · | · | · | -14[16.7 µM] | · | 1
COc1ccc(C(=O)Nc2ccc(S(=O)(=O)Nc3nccc(C)n3)cc2)cc1OC | 25 | -25 | 50* | -6 | 0 | -6
Cc1ccc(O)c(NC(=S)NC(=O)C(C)C)c1 | 14 | -14 | 34* | 82 | -1 | -3
COC(=O)c1ccc(Nc2nnc(-c3ccc(C)c(S(=O)(=O)NCC4CCCO4)c3)c3ccccc23)cc1 (stereo not drawn) | -40 | 40 | · | 250* | -2 | -3
CN1C[C@@H](O)COC[C@H]2O[C@H](CC(=O)N3CCN(c4ccccc4)CC3)CC[C@@H]21 | · | · | · | 5[16.7 µM] | · | 3
Cc1ccc([N+](=O)[O-])cc1N(CC(=O)Nc1ccc(S(=O)(=O)Nc2cccc(C(F)(F)F)c2)cc1)S(C)(=O)=O | 25 | -25 | · | 123* | -2 | 0
CC(=O)c1cc(Cl)ccc1OCC(=O)Nc1cccc(S(=O)(=O)N2CCCC2)c1 | -17 | 17 | 50* | · | -1 | ·
CCOc1ccc(-c2c(C(=O)N/N=C/c3ccc(OC(C)C)cc3)nnn2-c2nonc2N)cc1 | -77 | 77* | -3 | -5 | 0 | -1
COc1cccc(/C=N/NC(=O)C(=O)NCc2cccnc2)c1O | 6 | -6 | -1 | 7 | -1 | 21
COc1ccc(CN(C)C[C@H]2OCCCC[C@H](C)Oc3ccc(NS(=O)(=O)c4ccc(F)cc4)cc3C(=O)N([C@@H](C)CO)C[C@H]2C)cc1 | · | · | · | -2[16.7 µM] | · | 4
COc1cccc(C2=CC(c3cccc(OC)c3OC)n3nnnc3N2)c1 (stereo not drawn) | 0 | 0 | -4 | 7 | 0 | 10
CCC(CC)C(=O)NCCc1ccc(OC)cc1 | 20 | -20 | -5 | -9 | -2 | ·
O=C(C[C@@H]1CC[C@H](NC(=O)CN2CCOCC2)[C@H](CO)O1)NCc1cccc(F)c1 | · | · | · | · | · | -3
Cc1ccc(-n2nc(C)cc2NC(=O)c2ccc(C)s2)cc1 | -87 | 87* | 0 | 5 | -1 | -1
C[C@@H]1CN([C@H](C)CO)C(=O)c2cccc(NC(=O)c3cnccn3)c2O[C@H]1CN(C)Cc1ccc(C(F)(F)F)cc1 | · | · | · | 66[16.7 µM] | · | -18
COc1ccc(C#Cc2cnc3c(c2)C(=O)N([C@H](C)CO)C[C@@H](C)[C@H](CN(C)C(C)=O)O3)cc1 | · | · | · | 4[16.7 µM] | · | 11
CNC[C@H]1Oc2ncc(-c3ccc(OC)cc3)cc2C(=O)N([C@@H](C)CO)C[C@@H]1C | · | · | · | -6[16.7 µM] | · | ·
CC(C)(C)C(=O)Nc1ccc(C(=O)N/N=C/c2ccccc2OC(=O)c2ccc(Cl)cc2)cc1 | -97 | 97* | -3 | · | -4 | 0
Nc1nc(-c2ccccc2)c(N=Nc2ccc(Cl)cc2)s1 | -86 | 86* | -3 | · | -2 | 1
COCC(=O)Nc1ccc2c(c1)[C@@H]1C[C@@H](CC(=O)NCCc3ccccc3)O[C@@H](CO)[C@@H]1O2 | · | · | · | 1[16.7 µM] | · | 1
C[C@H]1CN([C@@H](C)CO)C(=O)c2cccc(NC(=O)C3CC3)c2O[C@@H]1CN(C)Cc1ccc(C(F)(F)F)cc1 | · | · | · | 113*[16.7 µM] | · | 7
